# Screening data as filed in PubChem BioAssay.
# ASAP1 GAP inh: ASAP1 ArfGAP inhibition; Q9ULH1; AID 624377; 360,000 compounds, 0.19% hits; inhibition, % at 16.5 µM; ASAP1-stimulated ARF1 GTP hydrolysis, GDP FP detection; in the data active means inhibition above about 25%
# Target sequence (Q9ULH1 325-724 limits assumed): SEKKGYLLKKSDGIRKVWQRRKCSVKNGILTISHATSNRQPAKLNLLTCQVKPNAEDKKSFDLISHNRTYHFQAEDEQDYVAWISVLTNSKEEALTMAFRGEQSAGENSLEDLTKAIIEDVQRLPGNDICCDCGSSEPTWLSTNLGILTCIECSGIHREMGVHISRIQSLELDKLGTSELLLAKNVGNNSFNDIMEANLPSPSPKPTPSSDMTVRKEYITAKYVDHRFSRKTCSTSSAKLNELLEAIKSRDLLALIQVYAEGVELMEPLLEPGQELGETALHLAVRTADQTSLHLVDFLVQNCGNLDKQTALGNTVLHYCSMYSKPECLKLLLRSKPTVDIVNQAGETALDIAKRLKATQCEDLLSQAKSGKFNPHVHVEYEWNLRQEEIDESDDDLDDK
# CendR NRP1 mod: NRP-1/CendR interaction modulation; 360,000 compounds, 0.85% hits; inhibition, % at 25 µM; FAM-RPARPAR peptide binding to NRP-1, fluorescence polarization; AID 602438;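 active means inhibition or corrected inhibition above about 18%, plus a signal ratio from 0.5 to 1.5, limit read from the data, passing the limit was not always enough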
# ARFGAP1 inh: rat ARFGAP1 inhibition; inhibition, % at 16.5 µM; AID 651572; 360,000 compounds, 0.26% hits; Q62848; Arfgap1-stimulated ARF1 GTP hydrolysis, GDP FP detection;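 active means inhibition above a per-plate limit, mean inhibition of low control wells plus 3 SD, cut at about 25% in these data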
# Target sequence (Q62848 1-136 limits assumed): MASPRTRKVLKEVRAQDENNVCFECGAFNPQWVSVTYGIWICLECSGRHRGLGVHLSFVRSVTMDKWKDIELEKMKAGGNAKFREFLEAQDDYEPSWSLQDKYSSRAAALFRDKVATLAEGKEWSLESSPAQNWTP
#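 system = rat Arfgap1 catalytic domain, aa 1-136 | technique = FP, GDP Alexa 633 tracer displaced from anti-GDP antibody, 620/688 nm | compound = one concentration, 16.5 µM, DMSO 1.26% | medium = HEPES-based buffer, pH 7.5 | timing = compound-enzyme preincubation 20 min, reaction 120 min, detection 60 min, 25 °C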
# V-ATPase pHluor: yeast V-ATPase proton transport regulation by pHLuorin; S. cerevisiae, pHLuorin cytosolic pH fluorescence; response, % at 10 µM; 350,000 compounds, 0.37% hits; in the data active means response mostly above about 7.3%, no sharp cut-off; inactive means mostly below about 5.4%; further: actives read high
# Granule exo inh: blocks lytic granule exocytosis | TALL-104 LAMP-1 surface exposure, flow cytometry; cells stimulated with thapsigargin and PMA | AID 651702 | inhibition, % at 10 µM | 360,000 compounds, 0.66% hits;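 active means inhibition above about 55%, limit read from the data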
# VATPase regulator: regulators of yeast V-ATPase proton transport. shares compounds with V-ATPase pHluor. 980 compounds, 2% hits. S. cerevisiae pHLuorin cytosolic pH. response, % at 10 µM; in the data active means response above about 24%
# Numbers stand for hits; – = inactive; · = not tested or not shown. In the library only some 2.2% were active in any assay of this set; here they are far more common.
SMILES,ASAP1 GAP inh,CendR NRP1 mod,ARFGAP1 inh,V-ATPase pHluor,Granule exo inh,others
CCN(CC)C(=O)c1ccc(N(Cc2ccccc2)S(C)(=O)=O)cc1,–,–,–,–,–,
O=c1cccc2n1C[C@@H]1C[C@@H]2CN(CC(O)c2ccc([N+](=O)[O-])cc2)C1 (some centres not stated),–,–,–,·,–,
CN(C)c1ccc(N=Cc2c(O)n(CCC3=CCCCC3)c(=O)[nH]c2=O)cc1,·,61.0,·,–,–,
COc1ccc(OC)c(N2C(=O)NC(=O)/C(=C\c3ccc([N+](=O)[O-])s3)C2=O)c1,–,–,–,133.0,–,
Cc1ccc(NC(=O)[C@@H](NC(=O)N2C[C@H]3C[C@@H](C2)c2cccc(=O)n2C3)C(C)C)cc1,–,–,–,–,–,
Cc1cccc(C(=O)Nc2ccc(Cl)cc2C(=O)c2ccccc2)c1,–,–,–,9.0,–,VATPase regulator=–
O=C(Cc1cccs1)N1Cc2ccccc2-n2nncc2C1,–,–,–,–,–,
COc1cccc2c1cc([N+](=O)[O-])c1c(C(=O)O)cc3c(c12)OCO3,–,–,–,–,–,
COC(=O)C1=C(c2ccc(F)cc2F)C[C@@H]2CC[C@H]1N2C(=O)NCCOc1ccccc1,–,–,–,–,–,
Cc1ccccc1N1CCN(Cc2ccc3c(c2)OCO3)CC1,–,–,–,–,–,
CN1CCCCC1Cc1ccccc1 (configuration not stated),·,–,·,·,–,
COC(=O)C1=C(c2cc3ccccc3s2)C[C@@H]2CC[C@H]1N2C,–,22.0,–,–,–,
O=S(=O)(NC1CCCCCCC1)OCC(Cl)(Cl)Cl,–,22.4,–,–,–,
COc1ccccc1N,–,·,–,·,·,
O=C(NCCN1CCC2(CC1)C(=O)NCN2c1ccccc1)c1cccc2c1-c1ccccc1C2=O,–,·,–,·,·,
CN1C(=O)C(=Cc2ccc(N3CCOCC3)o2)C(=O)N(C)C1=O,–,–,–,–,–,
O=C1NC(=S)N(c2ccccc2F)C(=O)/C1=C\c1cccs1,–,–,–,–,75.7,
COc1ccc(N2C(=O)/C(=C/c3ccc(OC)c(OC)c3)C(=O)NC2=S)cc1,–,–,–,–,–,
COC(=O)C1=C(c2cccc(C#N)c2)C[C@@H]2CC[C@H]1N2C(=O)NCCc1ccccc1,–,26.3,–,–,–,
O=C1NC(=O)N(c2ccccc2)C(=O)/C1=C\c1ccc([N+](=O)[O-])s1,–,·,–,135.9,·,
O=C(O)CCn1cc(C=C2C(=O)NC(=O)NC2=O)c(-c2ccc(Br)cc2)n1,–,–,–,–,–,
CCOc1ccc(N2C(=O)/C(=C\c3cccs3)C(=O)NC2=S)cc1,–,·,–,·,·,
C[C@]12CCC3C(CC[C@H]4C[C@H](O)CC[C@]34C)C1CC(=O)[C@@H]2O (some centres not stated),–,–,–,12.6,–,
COC(=O)C1=C(c2ccc(C(C)=O)cc2)C[C@@H]2CC[C@H]1N2C(=O)N1CCC(O)CC1,–,29.2,–,–,–,
COc1ccc(OC)c(C(O)C(C)N)c1 (configuration not stated),–,19.3,–,–,–,
SMILES,ASAP1 GAP inh,CendR NRP1 mod,ARFGAP1 inh,V-ATPase pHluor,Granule exo inh,others
O=C1c2cccc(N3CCNCC3)c2C2CCCCN12 (configuration not stated),–,20.8,–,·,–,
COC(=O)C1=C(c2ccc(F)cc2OCc2ccccc2)C[C@@H]2CC[C@H]1N2C(=O)NCCNC(C)=O,–,30.3,–,–,–,
O=[N+]([O-])c1cc2c(cc1CNCCc1ccc3c(c1)OCO3)OCO2,–,36.6,–,–,–,
COc1ccc(C(=O)C(C)(C)NO)cc1,–,29.1,–,–,–,
COC(=O)C1=C(c2ccc(OC(F)(F)F)cc2)C[C@@H]2CC[C@H]1N2C(=O)N1CCCC1,–,–,–,–,–,
c1ccc(CCN2CCC3CCNC3C2)cc1 (configuration not stated),–,·,–,·,·,
CN1C2CCC1/C(=C/c1ccccn1)C(=O)/C2=C\c1ccccn1,–,–,–,–,64.5,
CCN(CC)C(=O)c1ccc2c(c1)C1C=CCC1C(C(=O)O)N2 (configuration not stated),–,44.8,–,–,–,
O=C1c2ccccc2-n2nnnc2C2c3ccccc3-n3nncc3CN12 (configuration not stated),–,–,–,·,–,
Fc1cccc(CNCCc2c[nH]c3ccccc23)c1,–,–,–,–,–,
CN1C(=O)NC(=O)/C(=C/c2ccc([N+](=O)[O-])s2)C1=O,–,–,–,129.8,–,
COC(=O)C1=C(c2cccc(C#N)c2)C[C@@H]2CC[C@H]1N2C(=O)N1CCCC1,–,–,–,–,–,
COc1ccc(N2C(=O)NC(=O)/C(=C\c3ccccc3[N+](=O)[O-])C2=O)cc1,–,–,–,–,–,
CC(=O)N(C)CC#CCN1CCC(O)CC1,–,37.4,–,–,–,
O=C(O)CCn1cc(C=C2C(=O)NC(=S)NC2=O)c(-c2cccc(Cl)c2)n1,–,–,–,8.0,–,VATPase regulator=–
CCN(CC)c1ccc(N=Cc2c(O)n(CCC3=CCCCC3)c(=O)[nH]c2=O)cc1,–,–,–,–,–,
Cc1ccc(Sc2ccc(C=C3C(=O)N(C)C(=O)N(C)C3=O)o2)cc1,–,–,–,–,73.9,
CN(C(=O)Cc1ccc2c(c1)OCO2)C1CCCN(Cc2ccccc2F)C1 (configuration not stated),–,–,–,–,–,
COC(=O)C1=C(c2ccc(C(C)=O)cc2)C[C@@H]2CC[C@H]1N2C(=O)N1CCOCC1,–,–,–,–,–,
CCCCCCn1c(=O)c(C(=O)Nc2c(C)n(C)n(-c3ccccc3)c2=O)c(O)c2ccccc21,–,–,–,10.6,–,VATPase regulator=–
CCc1cc2c(cc1-c1csc(C/C(N)=N/O)n1)C(C)(C)CCC2(C)C,–,–,–,–,–,
CCN(CC)C(=O)c1ccc2c(c1)C1C(Cl)C(Sc3ccccc3[N+](=O)[O-])CC1C(C(=O)O)N2 (configuration not stated),·,46.5,·,–,–,
NN=C1C(Cl)=C(Cl)C(Cl)=C1Cl,–,–,–,–,–,
c1ccc(N2C3C4CC(C5CCCC54)C32)cc1 (configuration not stated),–,–,–,–,–,
COc1ccc(OC(=O)N(C)C)c(CN(C)C)c1,–,27.0,–,–,–,
Cc1ccc2c(c1Cl)NC(C(=O)O)C1CC(Sc3ccccc3[N+](=O)[O-])C(Cl)C21 (configuration not stated),·,–,·,–,–,
CN1CCc2cc(O)cc3c2[C@H]1Cc1ccc(O)c(O)c1-3,–,–,–,–,60.0,
CN1CCCN(C(=O)COc2ccc(F)cc2F)CC1,–,–,–,–,–,
COC(=O)C1=C(c2ccc(OC(F)(F)F)cc2)C[C@@H]2CC[C@H]1N2C(=O)N1CCC(C)CC1,–,28.7,–,–,–,
CCc1ccc(N2C(=O)NC(=O)/C(=C\C=C\c3ccco3)C2=O)cc1,–,–,–,–,76.4,
